Blank lines part the entries; values can stand above or below the molecule they belong to. The source made the active and inactive calls. The calls are words filed in the database; no cut-off is given here.
Tests used:
[1] = target: Sphingosine 1-phosphate receptor 1 (Rattus norvegicus, UniProt P48303); assay: Agonist activity at rat S1P1 receptor expressed in CHO-K1 cells by [35S]GTPgammaS binding assay; assay type: functional, cell-based
In short: (§1)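 Agonist-evoked [35S]GTPγS binding was measured on human or rat S1P1 or S1P3 expressed in transfected CHO-K1 cells.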

[2] = Agonist activity at rat S1P3R expressed in CHO-K1 cells by [35S]GTPgammaS binding assay; assay type: functional, cell-based; in short: as §1
[3] = target: Sphingosine 1-phosphate receptor 2 (Homo sapiens) (UniProt O95136); assay: Binding affinity to human S1P2R
[4] = target: Sphingosine 1-phosphate receptor 3 (Homo sapiens, UniProt Q99500); assay: Agonist activity at human S1P3R expressed in CHO-K1 cells by [35S]GTPgammaS binding assay; assay type: functional, cell-based; in short: as §1
[5] = target: Sphingosine 1-phosphate receptor 1 (Homo sapiens, UniProt P21453); assay: Agonist activity at human S1P1 receptor expressed in CHO-K1 cells by [35S]GTPgammaS binding assay; assay type: functional, cell-based; in short: as §1
[6] = species on record: Homo sapiens; assay: Selectivity ratio of EC50 for human S1P3R to EC50 for human S1P1R; in short: as §1
[7] = target: Sphingosine 1-phosphate receptor 5 (Homo sapiens, UniProt Q9H228); assay: Agonist activity at human S1P5R; assay type: functional
[8] = species on record: Rattus norvegicus; assay: Selectivity ratio of EC50 for rat S1P3R to EC50 for rat S1P1R; in short: as §1
[9] = Oral bioavailability in Sprague-Dawley rat at 0.1 mg/kg; assay type: ADME, organism-based; settings: in vivo
In short: (§2)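 Male Sprague−Dawley rats given one oral dose of parent drug at 0.1 or 1 mg/kg. Blood levels of parent and phosphate metabolite were measured over time. Bioavailability of the phosphate is the ratio of its AUC after oral dosing to its AUC after intravenous parent dosing at the same dose. Values are mean ± SD of four animals.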

[10] = system: Rattus norvegicus; assay: Cmax in Sprague-Dawley rat assessed as CS-0777-phosphate at 0.1 mg/kg, po; assay type: ADME, organism-based; parameters: dose 0.1 mg/kg, route oral; settings: in vivo; in short: as §2
[11] = Oral bioavailability in Sprague-Dawley rat at 1 mg/kg; assay type: ADME, organism-based; settings: in vivo; in short: as §2
[12] = system: Rattus norvegicus; assay: Reduction of cumulative disease score in Lewis rat EAE model at 1 mg/kg, po administered daily for 20 days measured after 8 to 21 days relative to control; assay type: functional, organism-based; parameters: dose 1 mg/kg
In short: (§3)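 EAE was induced in 6-week-old female Lewis rats by injecting guinea pig myelin basic protein fragment 68−82 with adjuvant into both hind footpads on day 0. Dosing was oral, daily on days 0–20 (0.01–1 mg/kg). Clinical score (0–6 scale) was recorded daily on days 8–21 and summed to a cumulative score. Analysis used a nonparametric Dunnett test versus vehicle.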

[13] = system: Rattus norvegicus; assay: Tmax in Sprague-Dawley rat assessed as CS-0777-phosphate at 0.1 mg/kg, po; assay type: ADME, organism-based; parameters: dose 0.1 mg/kg, route oral; settings: in vivo; in short: as §2
[14] = system: Rattus norvegicus; assay: Lymphopenic activity in Lewis rat assessed as recovery in blood lymphocyte counts at 1 mg/kg, po after 5 days; assay type: functional, organism-based; parameters: dose 1 mg/kg
In short: (§4)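 Lewis rats received one oral dose of 0.1 or 1 mg/kg in 1% MC vehicle. Lymphocytes were counted by automatic hemacytometer and expressed relative to vehicle controls. n = 5 per group, mean ± SE.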

[15] = system: Rattus norvegicus; assay: Lymphopenic activity in Lewis rat assessed as reduction in blood lymphocyte counts at 0.1 mg/kg, po after 12 hrs relative to control; assay type: functional; parameters: scale not given: the % may be the effect or the level left; in short: as §4
[16] = system: Rattus norvegicus; assay: Lymphopenic activity in Lewis rat assessed as recovery of blood lymphocytes at 1 mg/kg, po after 48 hrs relative to control; assay type: functional; in short: as §4
[17] = AUC (0 to infinity) in Sprague-Dawley rat at 1 mg/kg, po; assay type: ADME, organism-based, Plasma; parameters: time infinity, dose 1 mg/kg, route oral; settings: blood; in short: as §2
[18] = Total body clearance in Sprague-Dawley rat at 0.1 mg/kg, iv; assay type: ADME, organism-based; parameters: dose 0.1 mg/kg, route intravenous; settings: in vivo
In short: (§5)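 Clearance and steady-state volume of distribution were calculated from blood data after intravenous dosing of the parent drug to male Sprague−Dawley rats at 0.1 or 1 mg/kg. Values are mean ± SD of four animals.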

[19] = Cmax in Sprague-Dawley rat at 0.1 mg/kg, po; assay type: ADME, organism-based; parameters: dose 0.1 mg/kg, route oral; settings: in vivo; in short: as §2
[20] = AUC (0 to infinity) in Sprague-Dawley rat at 0.1 mg/kg, po; assay type: ADME, organism-based, Plasma; parameters: dose 0.1 mg/kg, route oral, time infinity; settings: blood; in short: as §2
[21] = Volume of distribution at steady state in Sprague-Dawley rat at 0.1 mg/kg, iv; assay type: ADME, organism-based; parameters: dose 0.1 mg/kg, route intravenous; settings: in vivo, read-out: Vdss; in short: as §5
[22] = Half life in Sprague-Dawley rat at 1 mg/kg, po; assay type: ADME, organism-based; parameters: dose 1 mg/kg, route oral; settings: in vivo; in short: as §2
[23] = system: Rattus norvegicus; assay: AUC (0 to infinity) in Sprague-Dawley rat assessed as CS-0777-phosphate at 0.1 mg/kg, po; assay type: ADME, organism-based, Plasma; parameters: dose 0.1 mg/kg, route oral, time infinity; settings: in vivo; in short: as §2
[24] = Volume of distribution at steady state in Sprague-Dawley rat at 1 mg/kg, iv; assay type: ADME, organism-based; parameters: dose 1 mg/kg, route intravenous; settings: in vivo, read-out: Vdss; in short: as §5
[25] = Cmax in Sprague-Dawley rat at 1 mg/kg, po; assay type: ADME, organism-based; parameters: dose 1 mg/kg, route oral; settings: in vivo; in short: as §2
[26] = system: Rattus norvegicus; assay: Cmax in Sprague-Dawley rat assessed as CS-0777-phosphate at 1 mg/kg, po; assay type: ADME, organism-based; parameters: dose 1 mg/kg, route oral; settings: in vivo; in short: as §2
[27] = system: Rattus norvegicus; assay: Lymphopenic activity in Lewis rat assessed as reduction in blood lymphocyte counts at 1 mg/kg, po after 12 hrs relative to control; assay type: functional; parameters: scale not given: the % may be the effect or the level left; in short: as §4
[28] = system: Rattus norvegicus; assay: AUC (0 to infinity) in Sprague-Dawley rat assessed as CS-0777-phosphate at 1 mg/kg, po; assay type: ADME, organism-based, Plasma; parameters: time infinity, dose 1 mg/kg, route oral; settings: in vivo; in short: as §2
[29] = system: Rattus norvegicus; assay: Tmax in Sprague-Dawley rat assessed as CS-0777-phosphate at 1 mg/kg, po; assay type: ADME, organism-based; parameters: dose 1 mg/kg, route oral; settings: in vivo; in short: as §2
[30] = Tmax in Sprague-Dawley rat at 0.1 mg/kg, po; assay type: ADME, organism-based; parameters: dose 0.1 mg/kg, route oral; settings: in vivo; in short: as §2
[31] = system: Rattus norvegicus; assay: Half life in Sprague-Dawley rat assessed as CS-0777-phosphate at 0.1 mg/kg, po; assay type: ADME, organism-based; parameters: dose 0.1 mg/kg, route oral; settings: in vivo; in short: as §2
[32] = system: Rattus norvegicus; assay: Reduction of cumulative disease score in Lewis rat EAE model at 0.1 mg/kg, po administered daily for 20 days measured after 8 to 21 days relative to control; assay type: functional, organism-based; parameters: dose 0.1 mg/kg; in short: as §3
[33] = Half life in Sprague-Dawley rat at 0.1 mg/kg, po; assay type: ADME, organism-based; parameters: dose 0.1 mg/kg, route oral; settings: in vivo; in short: as §2
[34] = Tmax in Sprague-Dawley rat at 1 mg/kg, po; assay type: ADME, organism-based; parameters: dose 1 mg/kg, route oral; settings: in vivo; in short: as §2
[35] = system: Rattus norvegicus; assay: Oral bioavailability in Sprague-Dawley rat assessed as CS-0777-phosphate at 1 mg/kg; assay type: ADME, organism-based; settings: in vivo; in short: as §2
[36] = system: Rattus norvegicus; assay: Oral bioavailability in Sprague-Dawley rat assessed as CS-0777-phosphate at 0.1 mg/kg; assay type: ADME, organism-based; settings: in vivo; in short: as §2
[37] = system: Rattus norvegicus; assay: Lymphopenic activity in Lewis rat assessed as recovery of blood lymphocytes at 0.1 mg/kg, po after 48 hrs relative to control; assay type: functional; in short: as §4
[38] = system: Rattus norvegicus; assay: Half life in Sprague-Dawley rat assessed as CS-0777-phosphate at 1 mg/kg, po; assay type: ADME, organism-based; parameters: dose 1 mg/kg, route oral; settings: in vivo; in short: as §2
[39] = system: Rattus norvegicus; assay: Lymphopenic activity in Lewis rat assessed as recovery in blood lymphocyte counts at 0.1 mg/kg, po after 5 days; assay type: functional, organism-based; parameters: dose 0.1 mg/kg; in short: as §4
[40] = Total body clearance in Sprague-Dawley rat at 1 mg/kg, iv; assay type: ADME, organism-based; parameters: dose 1 mg/kg, route intravenous; settings: in vivo; in short: as §5

Sphingosine 1-phosphate receptor 2 (Homo sapiens), sequence (O95136 whole entry): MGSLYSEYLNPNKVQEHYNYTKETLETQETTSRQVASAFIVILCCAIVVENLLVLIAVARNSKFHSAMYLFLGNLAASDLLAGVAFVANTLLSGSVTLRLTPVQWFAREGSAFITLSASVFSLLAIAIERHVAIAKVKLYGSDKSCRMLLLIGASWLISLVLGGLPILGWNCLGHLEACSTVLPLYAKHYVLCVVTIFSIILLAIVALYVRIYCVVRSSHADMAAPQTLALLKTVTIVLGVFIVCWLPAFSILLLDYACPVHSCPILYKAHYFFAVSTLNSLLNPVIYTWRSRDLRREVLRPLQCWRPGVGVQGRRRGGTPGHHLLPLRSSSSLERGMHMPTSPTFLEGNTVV
Sphingosine 1-phosphate receptor 1 (Rattus norvegicus, UniProt P48303), sequence (P48303 whole entry): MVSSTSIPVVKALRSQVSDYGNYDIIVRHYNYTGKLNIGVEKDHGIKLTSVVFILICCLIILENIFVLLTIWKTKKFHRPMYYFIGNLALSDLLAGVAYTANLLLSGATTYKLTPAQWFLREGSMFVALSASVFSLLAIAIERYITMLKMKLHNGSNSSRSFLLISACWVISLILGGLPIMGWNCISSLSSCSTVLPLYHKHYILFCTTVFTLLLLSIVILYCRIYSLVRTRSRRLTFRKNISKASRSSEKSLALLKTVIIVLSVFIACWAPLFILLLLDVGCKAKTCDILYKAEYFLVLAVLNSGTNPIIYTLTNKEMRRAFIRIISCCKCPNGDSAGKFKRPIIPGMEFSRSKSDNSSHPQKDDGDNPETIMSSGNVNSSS
Sphingosine 1-phosphate receptor 1 (Homo sapiens, UniProt P21453), sequence (P21453 whole entry): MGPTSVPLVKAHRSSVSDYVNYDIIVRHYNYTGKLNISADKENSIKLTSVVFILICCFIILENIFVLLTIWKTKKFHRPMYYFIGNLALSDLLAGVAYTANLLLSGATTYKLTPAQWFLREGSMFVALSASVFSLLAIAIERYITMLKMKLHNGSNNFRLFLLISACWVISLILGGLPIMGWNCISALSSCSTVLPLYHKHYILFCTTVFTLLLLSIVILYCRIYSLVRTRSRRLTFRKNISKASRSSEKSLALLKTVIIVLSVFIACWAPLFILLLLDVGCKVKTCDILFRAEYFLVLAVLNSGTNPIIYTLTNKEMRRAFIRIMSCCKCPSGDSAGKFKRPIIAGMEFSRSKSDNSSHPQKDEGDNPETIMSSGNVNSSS
Sphingosine 1-phosphate receptor 5, sequence (Q9H228 whole entry): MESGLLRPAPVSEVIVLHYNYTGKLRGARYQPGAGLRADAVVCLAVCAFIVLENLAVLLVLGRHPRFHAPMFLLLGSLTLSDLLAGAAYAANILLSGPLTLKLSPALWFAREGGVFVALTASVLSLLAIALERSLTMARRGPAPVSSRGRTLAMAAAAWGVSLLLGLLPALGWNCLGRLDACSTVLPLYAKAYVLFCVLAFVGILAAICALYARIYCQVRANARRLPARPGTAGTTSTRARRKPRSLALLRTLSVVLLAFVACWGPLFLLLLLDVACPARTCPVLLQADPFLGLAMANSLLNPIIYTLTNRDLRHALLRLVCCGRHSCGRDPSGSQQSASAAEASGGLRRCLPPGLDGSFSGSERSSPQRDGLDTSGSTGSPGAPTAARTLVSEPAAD
Sphingosine 1-phosphate receptor 3, sequence (Q99500 whole entry): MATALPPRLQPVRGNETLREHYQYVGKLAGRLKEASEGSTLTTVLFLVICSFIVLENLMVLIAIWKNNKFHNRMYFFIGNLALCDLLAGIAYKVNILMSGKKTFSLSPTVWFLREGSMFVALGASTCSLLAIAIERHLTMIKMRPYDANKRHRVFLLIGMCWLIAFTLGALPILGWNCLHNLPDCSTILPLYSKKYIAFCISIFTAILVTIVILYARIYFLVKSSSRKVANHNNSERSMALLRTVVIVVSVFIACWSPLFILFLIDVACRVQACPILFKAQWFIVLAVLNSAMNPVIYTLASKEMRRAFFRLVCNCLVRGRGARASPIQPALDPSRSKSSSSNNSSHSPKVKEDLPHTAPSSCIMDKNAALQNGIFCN

EC50 [1]: 0.29 nM
EC50 [2]: 1.3 nM
Activity [3]: inactive
SMILES: CCCCCCCCc1ccc(CC[C@](N)(CO)COP(=O)(O)O)cc1 [FTY720-P]

EC50 [1]: 1.8 nM
EC50 [4]: 350 nM
EC50 [5]: 1.1 nM
EC50 [2]: 200 nM
Ratio EC50 [6]: 320
EC50 [7]: 21 nM
Ratio EC50 [8]: 100
Activity [3]: inactive
SMILES: Cc1ccc(CCCC(=O)c2ccc(CC[C@@](C)(N)COP(=O)(O)O)n2C)cc1

bioavailability [9]: 72.2%
Cmax [10]: 26.4 ng/mL
bioavailability [11]: 69.5%
Tmax [13]: 9.5 h
AUC(0-inf) [17]: 346 ng·h/mL
clearance [18]: 38 mL/min/kg
Cmax [19]: 1.89 ng/mL
AUC(0-inf) [20]: 31.7 ng·h/mL
Vd [21]: 17.1 L/kg
half-life [22]: 10.4 h
AUC [23]: 686 ng·h/mL
Vd [24]: 18.1 L/kg
Cmax [25]: 18.2 ng/mL
Cmax [26]: 220 ng/mL
AUC [28]: 6280 ng·h/mL
Tmax [29]: 9 h
Tmax [30]: 4.75 h
t1/2 [31]: 10.9 h
half-life [33]: 5.4 h
Tmax [34]: 3.25 h
F [35]: 90.8%
F [36]: 80.6%
t1/2 [38]: 11.6 h
clearance [40]: 33.7 mL/min/kg
SMILES: Cc1ccc(CCCC(=O)c2ccc(CC[C@@](C)(N)CO)n2C)cc1
Activity [12]: Active
Activity [14]: inactive
Activity [15]: 27.4%
Activity [16]: 30.1%
Activity [27]: 18.4%
Activity [32]: Active
Activity [37]: 71.5%
Activity [39]: inactive
